# Measurements as given in ChEMBL document CHEMBL4477213, “Discovery and Optimization of Quinazolinone-pyrrolopyrrolones as Potent and Orally Bioavailable Pan-Pim Kinase Inhibitors” (J Med Chem, 2016).
# Assays:
# [1] = target: Serine/threonine-protein kinase pim-2 (Homo sapiens, UniProt Q9P1W9); test: Inhibition of full length recombinant Pim-2 (unknown origin) assessed as reduction in phosphorylation of biotinylated-BAD peptide at Serine 112 residue preincubated for 30 mins followed by substrate addition for 1 hr by HTRF assay
# Chain of Serine/threonine-protein kinase pim-2 (Q9P1W9 whole entry): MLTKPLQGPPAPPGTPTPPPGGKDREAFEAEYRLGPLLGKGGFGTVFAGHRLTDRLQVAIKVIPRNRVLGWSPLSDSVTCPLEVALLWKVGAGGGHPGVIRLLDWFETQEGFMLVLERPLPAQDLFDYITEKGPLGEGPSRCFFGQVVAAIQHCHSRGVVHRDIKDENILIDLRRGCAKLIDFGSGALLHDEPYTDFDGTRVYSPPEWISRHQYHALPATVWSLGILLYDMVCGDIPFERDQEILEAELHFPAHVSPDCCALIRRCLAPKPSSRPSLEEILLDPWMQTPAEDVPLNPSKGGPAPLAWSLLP
# [2] = Aqueous solubility of the compound in PBS at pH 7.4 after 1 hr by LC/MS analysis; format: physicochemical
# In short: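 The compound was dried down from DMSO and taken up in 1x PBS (pH 7.4) or FaSIF (pH 6.8). Samples were shaken 1 h, equilibrated at RT for 72 h, then centrifuged.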
# [3] = target: Serine/threonine-protein kinase pim-1 (Homo sapiens, UniProt P11309)
# Chain of Serine/threonine-protein kinase pim-1 (P11309 whole entry): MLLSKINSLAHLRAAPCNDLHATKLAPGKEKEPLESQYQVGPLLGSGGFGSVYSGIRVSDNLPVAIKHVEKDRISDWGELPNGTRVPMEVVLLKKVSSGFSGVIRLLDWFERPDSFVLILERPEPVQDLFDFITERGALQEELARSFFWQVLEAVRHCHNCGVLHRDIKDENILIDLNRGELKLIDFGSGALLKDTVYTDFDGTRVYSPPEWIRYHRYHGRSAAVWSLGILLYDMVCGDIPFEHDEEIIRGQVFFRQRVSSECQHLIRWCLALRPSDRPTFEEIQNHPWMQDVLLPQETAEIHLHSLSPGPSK
# [4] = target: Serine/threonine-protein kinase PIM (Homo sapiens, UniProt P11309+Q9P1W9+Q86V86); conditions: kms-12-bm
# [5] = Aqueous solubility of the compound in FaSIF at pH 6.8 after 1 hr by LC/MS analysis
# [6] = Volume of distribution at steady state in rat at 2 mg/kg, iv or 5 mg/kg, po; format: ADME, organism-based; conditions: in vivo, read-out: Vdss
# [7] = Oral bioavailability in rat at 5 mg/kg; format: ADME, organism-based; conditions: in vivo
# [8] = Apparent permeability in pig LLC-PK1 cells; format: ADME, cell-based, Sus scrofa
# [9] = Intrinsic clearance in rat liver microsomes at 1 uM after 30 mins in presence of NADPH; format: ADME, Microsome; conditions: read-out: CLH
# [10] = Intrinsic clearance in human liver microsomes at 1 uM after 30 mins in presence of NADPH; format: ADME, Microsome; conditions: read-out: CLH
# [11] = Clearance in rat at 2 mg/kg, iv; format: ADME, organism-based; conditions: in vivo
# [12] = Half life in rat at 2 mg/kg, iv or 5 mg/kg, po; format: ADME, organism-based; conditions: in vivo
# [13] = Intrinsic clearance in dog liver microsomes at 1 uM after 30 mins in presence of NADPH; format: ADME, Canis lupus familiaris, Microsome; conditions: read-out: CLH
# In short: (§1)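 Parent compound at 1 µM was incubated with liver microsomes (rat or dog, 0.25 mg/mL) in 66.7 mM potassium phosphate, pH 7.4, with 1 mM NADPH at 37 °C for 30 min.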
# [14] = Clearance in dog at 0.3 mg/kg, iv; format: ADME, organism-based, Canis lupus familiaris; conditions: in vivo
# [15] = Volume of distribution at steady state in dog at 0.3 mg/kg, iv; format: ADME, organism-based, Canis lupus familiaris; conditions: in vivo; for Vd: read-out: Vdss
# [16] = Half life in dog at 0.3 mg/kg, iv; format: ADME, organism-based, Canis lupus familiaris; conditions: in vivo
# [17] = Drug level in dog liver microsomes treated with 2-(3-(tert-butylamino)-6-fluoro-2-methylquinoxalin-5-yl)-6,7-dihydro-1H-pyrrolo[3,2-c]pyridin-4(5H)-one; format: ADME, Canis lupus familiaris, Microsome; in short: as §1
# [18] = Fraction unbound in rat plasma at 5 uM by rapid equilibrium dialysis; format: ADME, cell-free
# [19] = Fraction unbound in dog plasma by rapid equilibrium dialysis; format: ADME, cell-free, Canis lupus familiaris
# [20] = Unbound clearance in iv dosed dog; format: ADME, organism-based, Canis lupus familiaris; conditions: in vivo
# In short: (§2)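 Unbound plasma fraction (fu) measured by rapid equilibrium dialysis in rat or dog plasma; unbound clearance CLu calculated from IV clearance and fu.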
# [21] = Intrinsic clearance in rat hepatocytes assessed per 10^6 cells; format: ADME, cell-based, Hepatocyte; conditions: read-out: CLH
# [22] = Intrinsic clearance in dog hepatocytes assessed per 10^6 cells; format: ADME, cell-based, Canis lupus familiaris, Hepatocyte; conditions: read-out: CLH
# [23] = Unbound clearance in iv dosed rat; format: ADME, organism-based; conditions: in vivo; in short: as §2
# KMS-12-BM = test: Antitumor activity against human KMS-12-BM cells xenografted in SCID-bg mouse assessed as tumor growth inhibition at 50 mg/kg, po qd measured twice per week; format: functional; conditions: read-out: TGI
# [24] = Drug metabolism in rat liver microsomes assessed as hydroxylation of t-butyl group measured as 2-(6-fluoro-3-(1-hydroxy-2-methylpropan-2-ylamino)-2-methylquinoxalin-5-yl)-6,7-dihydro-1H-pyrrolo[3,2-c]pyridin-4(5H)-one formation; format: ADME, Microsome
# [25] = Drug metabolism in dog liver microsomes assessed as dehydrogenation of 6,7-dihydro-1H-pyrrolo[3,2-c]pyridin-4(5H)-one measured as 2-(3-(tert-butylamino)-6-fluoro-2-methylquinoxalin-5-yl)-1H-pyrrolo[3,2-c]pyridin-4(5H)-one formation; format: ADME, Canis lupus familiaris, Microsome
# [26] = Drug metabolism in dog hepatocytes assessed as hydroxylation on the quinoxaline bicycle; format: ADME, cell-based, Canis lupus familiaris, Hepatocyte
# Homo sapiens = species on record: Homo sapiens; test: Ratio of IC50 for pan Pim in human KMS-12-BM cells to IC50 for full length recombinant Pim-2 (unknown origin); format: cell-based
# In short: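 Enzyme step: full-length recombinant human Pim-2 phosphorylating a BAD peptide at Ser112. The shift is the ratio of the cellular potency to the enzymatic potency.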
# [27] = Drug level in rat liver microsomes treated with 2-(3-(tert-butylamino)-6-fluoro-2-methylquinoxalin-5-yl)-6,7-dihydro-1H-pyrrolo[3,2-c]pyridin-4(5H)-one; format: ADME, Microsome; in short: as §1
SMILES,IC50 [1] [nM],IC50 [3] [nM],IC50 [4] [nM],solubility at 1 h [5] [µM],Vd [6] [L/kg],bioavailability [7] [%],microsomal CLint at 1 µM [9] [µL/min/mg],microsomal CLint at 1 µM [10] [µL/min/mg],clearance [11] [mL/min/kg],half-life [12] [h],also measured
C[C@H]1NC(=O)c2cc(-c3cccc4c(=O)n(C)c(N5CCCC5(C)C)nc34)[nH]c21,0.6,0.9,88,35,–,–,–,–,–,–,solubility at 1 h [2]: 20 µM
C[C@H]1NC(=O)c2cc(-c3cccc4c(=O)n(C)c(NC(C)(C)CO)nc34)[nH]c21,0.9,0.7,127,134,–,–,–,–,–,–,solubility at 1 h [2]: 101 µM
C[C@H]1NC(=O)c2cc(-c3cccc4c(=O)n(C)c(NC5(C)CC5)nc34)[nH]c21,–,–,–,344,1.9,5,–,–,–,–,solubility at 1 h [2]: 56 µM; Papp [8]: 29 ×10⁻⁶ cm/s
Cc1nc2cccc(-c3cc4c([nH]3)[C@H](C)NC4=O)c2nc1NC(C)(C)C,–,–,–,–,–,–,130,89,–,–,–
Cc1nc2cccc3c2nc1N[C@H](C)/C=C\C[C@H]1CNC(=O)c2cc-3[nH]c21,–,–,–,295,–,–,–,–,–,–,–
Cc1nc2ccc(F)c(-c3cc4c([nH]3)[C@@H](C)NC4=O)c2nc1NC(C)(C)C,–,–,–,–,1.6,54,52,35,8.33,2.9,microsomal CLint at 1 µM [13]: 105 µL/min/mg; clearance [14]: 25 mL/min/kg; Vd [15]: 1.7 L/kg; half-life [16]: 1.1 h
Cc1nc2cccc(-c3cc4c([nH]3)[C@@H](CCN)NC4=O)c2nc1NC(C)(C)C,0.3,0.6,22,–,21.2,< 1,< 14,< 14,23.3,17.5,–
Cc1nc2ccc(F)c(-c3cc4c(=O)[nH]ccc4[nH]3)c2nc1NC(C)(C)C,0.1,0.2,148,–,–,–,–,–,–,–,Drug metabolism [17]: Metabolite_Detected
Cc1nc2ccc(F)c(-c3cc4c([nH]3)CCNC4=O)c2nc1NC(C)(C)C,0.3,0.3,23,–,1,37,189,66,6.67,3.5,microsomal CLint at 1 µM [13]: 203 µL/min/mg; CL [14]: 56.7 mL/min/kg; Vdss [15]: 8.7 L/kg; t1/2 [16]: 0.6 h; fraction unbound at 5 µM [18]: 0.017; fraction unbound [19]: 0.06; CL free [20]: 943 mL/min/kg; hepatocyte CLint [21]: 39 µL/min/1e6 cells; hepatocyte CLint [22]: 32 µL/min/1e6 cells; CL free [23]: 392 mL/min/kg; inhibition in vivo at 50 mg/kg (KMS-12-BM): 78%; Drug metabolism [24]: Metabolite_Detected; Drug metabolism [25]: Metabolite_Detected
C[C@H]1NC(=O)c2cc(-c3nccc4c(=O)n(C)c(NC(C)(C)C)nc34)[nH]c21,7.4,4.5,1642,–,–,–,–,–,–,–,–
Cc1nc2cccc(-c3cc4c([nH]3)C3(CCOCC3)NC4=O)c2nc1NC(C)(C)C,117,44,5760,–,–,–,45,< 14,–,–,–
Cc1nc2cccc(-c3cc4n(c3)CCNC4=O)c2nc1NC(C)(C)C,6.1,6.6,4560,–,–,–,205,85,–,–,–
Cc1nc2cccc(-c3cc4c([nH]3)C3(CC3)NC4=O)c2nc1NC(C)(C)C,0.5,0.4,78,–,1.3,100,52,35,10,4.5,–
Cc1nc2cccc(-c3cc4c([nH]3)[C@@H](C)NC4=O)c2nc1NC(C)(C)C,–,–,–,245,1.3,62,50,37,8.33,3,solubility at 1 h [2]: 99 µM; microsomal CLint at 1 µM [13]: 88 µL/min/mg; clearance [14]: 26.7 mL/min/kg; Vd [15]: 1.7 L/kg; half-life [16]: 0.6 h; Drug metabolism [26]: Metabolite_Detected
Cc1nc2cccc(-c3cc4c([nH]3)CNC4=O)c2nc1NC(C)(C)C,0.9,–,44,–,2.3,36,96,45,26.7,1.7,–
C[C@H]1NC(=O)c2cc(-c3c(F)ccc4c(=O)n(C)c(NC(C)(C)C)nc34)[nH]c21,–,–,–,23,1.4,10,16,< 14,6.67,4.3,solubility at 1 h [2]: 14 µM; Papp [8]: 16 ×10⁻⁶ cm/s; fraction unbound at 5 µM [18]: 0.062
Cc1nc2cccc(-c3cc4c([nH]3)CCNC4=O)c2nc1NC(C)(C)C,0.6,0.8,110,–,4.2,6,86,70,11.7,4.7,–
Cc1c(NC(C)(C)C)nc2c(-c3cc4c([nH]3)[C@@H](C)NC4=O)cccn2c1=O,2.1,3.1,> 2000,–,–,–,–,–,–,–,–
Cc1nc2cccc(-c3cc4c([nH]3)CCCNC4=O)c2nc1NC(C)(C)C,–,–,–,–,–,–,169,67,–,–,–
C[C@H]1NC(=O)c2cc(-c3cccc4c3N=C(NC(C)(C)C)N(C)S4(=O)=O)[nH]c21,5.2,6.5,1142,–,–,–,–,–,–,–,–
C[C@H]1NC(=O)c2cc(-c3cccc4c(=O)n(C)c(CC(C)(C)C)nc34)[nH]c21,4.9,7.3,5960,9,–,–,–,–,–,–,Ratio IC50 (Homo sapiens): > 1000
Cc1nc2cccc(-c3[nH]c4c(c3Cl)C(=O)N[C@@H]4C)c2nc1NC(C)(C)C,–,–,–,–,–,–,143,111,–,–,–
Cc1nc2cccc(-c3cc4c(s3)CNC4=O)c2nc1NC(C)(C)C,6.8,6.4,2870,–,–,–,326,102,–,–,–
Cc1nc2cccc(-c3cc4c(s3)C(=O)NC4)c2nc1NC(C)(C)C,2.5,2.5,1380,–,–,–,373,104,–,–,–
Cc1nc2ccc(F)c(-c3cc4c([nH]3)CCNC4=O)c2nc1NC(C)(C)CO,0.3,0.9,143,–,–,–,–,–,–,–,Drug metabolism [27]: Metabolite_Detected
C[C@H]1NC(=O)c2cc(-c3cccc4c(=O)n(C)c(N(C)C(C)(C)C)nc34)[nH]c21,1,1.5,167,122,–,–,–,–,–,–,solubility at 1 h [2]: 61 µM
